Measured values from ChEMBL document CHEMBL1149384, “Identification of a novel spiropiperidine opioid receptor-like 1 antagonist class by a focused library approach featuring 3D-pharmacophore similarity” (J Med Chem, 2006).

Legend:
Nociceptin receptor [1] = biological target: T1, Nociceptin receptor (Homo sapiens, UniProt P41146); assay: Displacement of [125I]Tyr-nociceptin from cloned human ORL1 expressed in CHO cells; format: cell-based
Summary of the method: (§1)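 Radioligand displacement using membrane fractions of CHO cells stably expressing cloned human receptors. IC50 reported as mean of three independent determinations, each in duplicate.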

Nociceptin receptor [2] = biological target: T1, Nociceptin receptor; assay: Antagonist activity on nociceptin-induced [35S]GTP-gamma-S binding to ORL1 expressed in CHO cells; format: functional, cell-based
Summary of the method: (§2)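 [35S]GTPγS binding in membrane fractions from CHO cells stably expressing human ORL1. Antagonism: IC50 against nociceptin-stimulated binding. Agonism: EC50 relative to maximal binding produced by nociceptin. Means of three independent determinations, each in duplicate.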

Nociceptin receptor [3] = biological target: T1, Nociceptin receptor; assay: Agonist activity on nociceptin-induced maximal [35S]GTP-gamma-S binding to ORL1 expressed in CHO cells; format: functional, cell-based; summary of the method: as §2
Mu-type opioid receptor = Mu-type opioid receptor (Homo sapiens, UniProt P35372); assay: Displacement of [3H]diprenorphin from cloned human mu opioid receptor expressed in CHO cells; format: cell-based; summary of the method: as §1
[4] = biological target: Kappa-type opioid receptor (Homo sapiens, UniProt P41145); assay: Displacement of [3H]U-69593 from cloned human kappa opioid receptor expressed in CHO cells; format: cell-based; summary of the method: as §1
[5] = biological target: Delta-type opioid receptor (Homo sapiens, UniProt P41143); assay: Displacement of [3H]naltrindole from cloned human delta opioid receptor expressed in CHO cells; format: cell-based; summary of the method: as §1
[6] = Distribution coefficient (LogD) between octanol and buffer; format: physicochemical
Rattus norvegicus = assay: Brain level in rat after administration of 10 mg/kg, sc; format: ADME, organism-based; design: dose 10 mg/kg, route subcutaneous; settings: in vivo
Summary of the method: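 Rats dosed 10 mg/kg sc. Plasma and brain collected 1 h after dosing and drug concentration measured, n = 3 per group. Plasma in nM, brain in nmol/g brain.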

Mus musculus = assay: Antagonist activity as % reversal against the reduction in locomotor activity produced by an ORL1 agonist in CD1 mice at 10 mg/kg, sc; format: functional; design: scale not given: the % may be the effect or the level left; settings: route subcutaneous
Summary of the method: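 Mice given test agent 10 mg/kg sc against an ORL1 agonist that reduces locomotor activity. Activity counted over 60 min. Value is % reversal of the agonist response, mean ± SEM, n = 7–8 per group.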

Chain of Mu-type opioid receptor (P35372 whole entry): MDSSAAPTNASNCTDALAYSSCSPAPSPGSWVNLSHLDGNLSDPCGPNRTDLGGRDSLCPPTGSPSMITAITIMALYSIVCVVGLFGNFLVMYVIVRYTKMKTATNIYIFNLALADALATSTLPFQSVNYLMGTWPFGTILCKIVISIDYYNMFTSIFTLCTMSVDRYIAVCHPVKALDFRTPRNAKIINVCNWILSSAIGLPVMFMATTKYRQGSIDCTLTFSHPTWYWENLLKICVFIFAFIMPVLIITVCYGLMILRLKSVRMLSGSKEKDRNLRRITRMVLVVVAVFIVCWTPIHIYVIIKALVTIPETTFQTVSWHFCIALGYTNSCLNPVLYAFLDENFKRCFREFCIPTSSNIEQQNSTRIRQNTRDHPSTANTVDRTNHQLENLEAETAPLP
Chain of Kappa-type opioid receptor (P41145 whole entry): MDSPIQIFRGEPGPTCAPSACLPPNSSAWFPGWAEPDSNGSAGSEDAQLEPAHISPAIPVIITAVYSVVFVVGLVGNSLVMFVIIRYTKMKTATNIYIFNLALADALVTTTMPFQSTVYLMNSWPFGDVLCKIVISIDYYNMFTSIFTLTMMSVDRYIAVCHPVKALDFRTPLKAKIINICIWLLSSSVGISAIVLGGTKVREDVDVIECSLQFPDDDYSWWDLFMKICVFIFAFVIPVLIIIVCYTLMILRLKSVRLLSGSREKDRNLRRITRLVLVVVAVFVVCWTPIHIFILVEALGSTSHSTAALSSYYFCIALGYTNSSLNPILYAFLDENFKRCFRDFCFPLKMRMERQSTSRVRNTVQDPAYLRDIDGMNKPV
Chain of Delta-type opioid receptor (P41143 whole entry): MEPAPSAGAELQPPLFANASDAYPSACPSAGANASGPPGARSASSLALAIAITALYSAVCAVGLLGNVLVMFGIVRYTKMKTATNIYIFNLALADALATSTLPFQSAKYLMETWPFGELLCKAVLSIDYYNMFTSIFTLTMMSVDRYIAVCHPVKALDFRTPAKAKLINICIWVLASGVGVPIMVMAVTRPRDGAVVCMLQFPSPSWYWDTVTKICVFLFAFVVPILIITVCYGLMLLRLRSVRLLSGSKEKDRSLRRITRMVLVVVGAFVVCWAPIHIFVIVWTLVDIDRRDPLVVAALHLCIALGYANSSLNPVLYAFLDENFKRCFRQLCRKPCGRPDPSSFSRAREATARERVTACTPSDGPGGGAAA
T1 sequence (P41146 whole entry): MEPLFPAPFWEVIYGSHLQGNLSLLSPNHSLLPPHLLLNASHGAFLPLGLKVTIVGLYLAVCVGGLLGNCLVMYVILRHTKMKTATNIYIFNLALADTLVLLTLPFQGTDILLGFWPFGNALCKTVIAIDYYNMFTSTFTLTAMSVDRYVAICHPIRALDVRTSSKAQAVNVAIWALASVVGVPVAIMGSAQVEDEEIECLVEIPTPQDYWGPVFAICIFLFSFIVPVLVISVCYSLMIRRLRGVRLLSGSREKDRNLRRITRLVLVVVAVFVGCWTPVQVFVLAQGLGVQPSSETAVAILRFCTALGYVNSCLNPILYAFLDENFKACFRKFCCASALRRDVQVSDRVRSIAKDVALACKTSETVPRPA

Compound | IC50 (Nociceptin receptor [1]) [µM] | further results
COc1ccc2c(c1)CC(CC(=O)NCCCN1CCC3(CCc4ccccc43)CC1)C2=O (configuration not stated) | > 1 | –
O=C(NCCCN1CCC2(CCc3ccccc32)CC1)c1ccccc1Nc1ccccc1 | 0.23 | –
O=C(CCCc1ccccc1)NCCCN1CCC2(CCc3ccccc32)CC1 | 0.35 | –
O=C(NCCCN1CCC2(CCc3ccccc32)CC1)C1CCc2ccccc2C1 (configuration not stated) | > 1 | –
O=C(NCCCN1CCC2(CCc3ccccc32)CC1)c1ccccc1-c1ccccc1 | 0.01 | IC50 (Nociceptin receptor [2]): 0.0083 µM; EC50 (Nociceptin receptor [3]): > 10 µM; IC50 (Mu-type opioid receptor): > 10 µM; IC50 [4]: 3.7 µM; IC50 [5]: > 10 µM; logD [6]: 3.1
CC(Oc1ccccc1)C(=O)NCCCN1CCC2(CCc3ccccc32)CC1 (configuration not stated) | 0.9 | –
O=C(CSc1ccccc1)NCCCN1CCC2(CCc3ccccc32)CC1 | 0.17 | –
O=C1N[C@@H](Cc2ccccc2)[C@@H](C(=O)NCCCN2CCC3(CCc4ccccc43)CC2)O1 | 0.03 | –
O=C(NCCCN1CCC2(CCc3ccccc32)CC1)C(Cc1ccccc1)c1ccccc1 (configuration not stated) | > 1 | –
O=C(CCc1c[nH]c2ccccc12)NCCCN1CCC2(CCc3ccccc32)CC1 | 0.36 | –
O=C(NCCCN1CCC2(CCc3ccccc32)CC1)c1ccccc1C(O)c1ccccc1 (configuration not stated) | 0.58 | –
O=C(NCCCN1CCC2(CCc3ccccc32)CC1)C(=O)c1c[nH]c2ccccc12 | 0.33 | –
CC(=O)N/C(=C\c1ccccc1)C(=O)NCCCN1CCC2(CCc3ccccc32)CC1 | > 1 | –
O=C(Cc1cccc(Oc2ccccc2)c1)NCCCN1CCC2(CCc3ccccc32)CC1 | 0.34 | –
O=C(/C=C/c1ccccc1)NCCCN1CCC2(CCc3ccccc32)CC1 | 0.54 | –
Cc1onc(-c2ccccc2)c1C(=O)NCCCN1CCC2(CCc3ccccc32)CC1 | > 1 | –
O=C(NCCCN1CCC2(CCc3ccccc32)CC1)C1CCCCC1C(=O)Nc1ccccc1 (configuration not stated) | > 1 | –
O=C(NCCCN1CCC2(CCc3ccccc32)CC1)[C@H]1CCCN1Cc1ccccc1 | 0.00022 | IC50 (Nociceptin receptor [2]): 0.00012 µM; EC50 (Nociceptin receptor [3]): > 1 µM; IC50 (Mu-type opioid receptor): 4.3 µM; IC50 [4]: 0.95 µM; IC50 [5]: > 10 µM; logD [6]: 2.7
O=C(N[C@H]1CCCC[C@H]1C(=O)NCCCN1CCC2(CCc3ccccc32)CC1)c1ccccc1 | > 1 | –
O=C(CC1Cc2ccccc2C1)NCCCN1CCC2(CCc3ccccc32)CC1 | > 1 | –
O=C(NCCCN1CCC2(CCc3ccccc32)CC1)C(=O)c1cnn(-c2ccccc2)c1C(F)(F)F | > 1 | –
Cc1ccc(C(=O)/C=C/C(=O)NCCCN2CCC3(CCc4ccccc43)CC2)cc1 | > 1 | –
O=C(NCCCN1CCC2(CCc3ccccc32)CC1)C1(c2ccccc2)CCCC1 | > 1 | –

Compound | IC50 (Nociceptin receptor [1]) [µM] | further results
O=C(NCCCN1CCC2(CCc3ccccc32)CC1)c1cc(=O)c2ccccc2o1 | > 1 | –
O=C1CC(C(=O)NCCCN2CCC3(CCc4ccccc43)CC2)c2ccccc21 (configuration not stated) | > 1 | –
O=C(NCCCN1CCC2(CCc3ccccc32)CC1)[C@H](O)Cc1ccccc1 | > 1 | –
C[C@@H](O)[C@H](NC(=O)c1ccccc1)C(=O)NCCCN1CCC2(CCc3ccccc32)CC1 | > 1 | –
O=C(NCCCN1CCC2(CCc3ccccc32)CC1)c1ncccc1Oc1ccccc1 | > 1 | –
O=C(NCCCN1CCC2(CCc3ccccc32)CC1)c1cccc(Oc2ccccc2)c1 | > 1 | –
O=C(CSc1nc2ccccc2s1)NCCCN1CCC2(CCc3ccccc32)CC1 | 0.29 | –
O=C(NCCCN1CCC2(CCc3ccccc32)CC1)[C@@H](O)Cc1ccccc1 | 0.012 | IC50 (Nociceptin receptor [2]): 0.0075 µM; EC50 (Nociceptin receptor [3]): > 10 µM; IC50 (Mu-type opioid receptor): > 10 µM; IC50 [4]: 6.9 µM; IC50 [5]: > 10 µM
O=C(Cc1ccccc1)NCCCN1CCC2(CCc3ccccc32)CC1 | > 1 | –
O=C(NCCCN1CCC2(CCc3ccccc32)CC1)[C@H]1CCC(=O)N1Cc1ccccc1 | 0.05 | –
O=C(NCCCN1CCC2(CCc3ccccc32)CC1)C1(c2ccccc2)CCCCC1 | 0.63 | –
CN(CC(=O)NCCCN1CCC2(CCc3ccccc32)CC1)C(=O)c1ccccc1 | > 1 | –
O=C(NCCCN1CCC2(CCc3ccccc32)CC1)C1Cc2ccccc2C1 | > 1 | –
O=C(NCCCN1CCC2(CCc3ccccc32)CC1)C1Cc2ccccc2N1c1ccccc1 (configuration not stated) | > 1 | –
O=C(Cc1cccc2ccccc12)NCCCN1CCC2(CCc3ccccc32)CC1 | > 1 | –
CC1=Cc2ccccc2C1C(=O)NCCCN1CCC2(CCc3ccccc32)CC1 (configuration not stated) | > 1 | –
O=C(N[C@H]1CCCC[C@@H]1C(=O)NCCCN1CCC2(CCc3ccccc32)CC1)c1ccccc1 | > 1 | –
O=C(NCCCN1CCC2(CCc3ccccc32)CC1)[C@H]1COCN1C(=O)OCc1ccccc1 | 0.131 | –
CC(C)(C)OC(=O)NC1(C(=O)NCCCN2CCC3(CCc4ccccc43)CC2)CCCCC1 | > 1 | –
O=C(Cc1ccc2c(c1)OCO2)C(=O)NCCCN1CCC2(CCc3ccccc32)CC1 | > 1 | –
CC(C)(C)C(Cc1ccccc1)C(=O)NCCCN1CCC2(CCc3ccccc32)CC1 (configuration not stated) | > 1 | –
O=C(/C=C/c1c[nH]c2ccccc12)NCCCN1CCC2(CCc3ccccc32)CC1 | > 1 | –
O=C(NCCCN1CCC2(CCc3ccccc32)CC1)c1ncccc1C(O)c1ccccc1 (configuration not stated) | > 1 | –

Compound | IC50 (Nociceptin receptor [1]) [µM] | further results
CC(NC(=O)c1ccccc1)C(=O)NCCCN1CCC2(CCc3ccccc32)CC1 (configuration not stated) | > 1 | –
O=C(NCCCN1CCC2(CCc3ccccc32)CC1)[C@@H]1CCCN1C(=O)c1ccccc1 | > 1 | –
O=C(NCCCN1CCC2(CC1)OCc1ccccc12)[C@H]1CCCN1Cc1ccccc1 | 0.00027 | Activity (Rattus norvegicus): 4.37 nM/g; IC50 (Nociceptin receptor [2]): 0.00015 µM; EC50 (Nociceptin receptor [3]): > 1 µM; Activity (Mus musculus): 88%; IC50 (Mu-type opioid receptor): 6.7 µM; IC50 [4]: 2.5 µM; IC50 [5]: > 10 µM
O=C(NCCCN1CCC2(CCc3ccccc32)CC1)c1ccccc1Cc1ccccc1 | 0.021 | –
COc1ccccc1/C=C\C(=O)NCCCN1CCC2(CCc3ccccc32)CC1 | > 1 | –
O=C(NCCCN1CCC2(CCc3ccccc32)CC1)C(O)(c1ccccc1)C1CCCCC1 (configuration not stated) | > 1 | –
CC(Oc1ccc(Cl)cc1Cl)C(=O)NCCCN1CCC2(CCc3ccccc32)CC1 (configuration not stated) | > 1 | –
O=C(NCCCN1CCC2(CCc3ccccc32)CC1)C1Cc2ccccc21 (configuration not stated) | > 1 | –
O=C(CCc1ccccc1)NCCCN1CCC2(CCc3ccccc32)CC1 | 0.73 | –
O=C(NCCCN1CCC2(CCc3ccccc32)CC1)[C@H]1COC(=O)N1Cc1ccccc1 | 0.024 | –
O=C(NCCCN1CCC2(CCc3ccccc32)CC1)[C@@H]1CCCN1Cc1ccccc1 | 0.047 | IC50 (Nociceptin receptor [2]): 0.042 µM; EC50 (Nociceptin receptor [3]): > 10 µM; IC50 (Mu-type opioid receptor): > 10 µM; IC50 [4]: 7.9 µM; IC50 [5]: > 10 µM
O=C(NCCCN1CCC2(CCc3ccccc32)CC1)c1ccccc1Oc1ccccc1 | 0.0082 | IC50 (Nociceptin receptor [2]): 0.004 µM; EC50 (Nociceptin receptor [3]): > 10 µM; IC50 (Mu-type opioid receptor): > 10 µM; IC50 [4]: 9.6 µM; IC50 [5]: > 10 µM
O=C(NCCCN1CCC2(CCc3ccccc32)CC1)C1CC1c1ccccc1 (configuration not stated) | > 1 | –
O=C(NCCCN1CCC2(CCc3ccccc32)CC1)c1cccc2c1Cc1ccccc1-2 | > 1 | –
O=C(NCCCN1CCC2(CCc3ccccc32)CC1)c1ccccc1OCc1ccccc1 | 0.083 | IC50 (Nociceptin receptor [2]): 0.11 µM; EC50 (Nociceptin receptor [3]): > 10 µM; IC50 (Mu-type opioid receptor): > 10 µM; IC50 [4]: 2.3 µM; IC50 [5]: > 10 µM
O=C(NCCCN1CCC2(CCc3ccccc32)CC1)C1CCN(c2ncccn2)CC1 | > 1 | –
O=C(Cc1ccccc1)C(=O)NCCCN1CCC2(CCc3ccccc32)CC1 | > 1 | –
COC(C(=O)NCCCN1CCC2(CCc3ccccc32)CC1)c1ccccc1 (configuration not stated) | > 1 | –
O=C(Cc1ccc2ccccc2c1)NCCCN1CCC2(CCc3ccccc32)CC1 | > 1 | –
O=C(NCCCN1CCC2(CCc3ccccc32)CC1)c1ncccc1-c1ccccc1 | > 1 | –
CC(C)(Oc1ccc(Cl)cc1)C(=O)NCCCN1CCC2(CCc3ccccc32)CC1 | 0.87 | –
O=C(NCCCN1CCC2(CCc3ccccc32)CC1)c1ccc(-c2ccc(Cl)cc2)o1 | > 1 | –
